# Reference: ChEMBL document CHEMBL4689842, “EUbOPEN Chemogenomics Library wave 1” (2021)
# Values joined by “and” are separate entries in the source; they are usually repeats but may differ in a detail not shown here. Equal entries are not always repeated.
# How the values were obtained:
# [1] = test system: HEK-293T; test: Incucyte cell viability with HEK293T; type: toxicity, cell-based; conditions: human, 10 µM, compound concentration 10 uM; note: filed as whole numbers so only -1 and 0 and 1 occur
# [2] = test system: U2OS; test: Multiplex assay against U2OS; type: toxicity, cell-based; conditions: human
# Method in brief: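 Hoechst33342, BioTracker Green Microtubule Cytoskeleton Dye, MitoTracker Red and Annexin V Alexa Fluor 680 were added to live cells at seeding, and imaging on a CQ1 microscope at 37°C and 5% CO2 followed compound addition. Gating by CellPathfinder machine learning separated cells into Hoechst high-intensity objects or normal cells, then normal cells into healthy, pyknosed or fragmented nuclei, then pyknosed cells into mitotic or apoptotic. Per cents of healthy-nucleus cells are reported for the tubulin, mitochondrial-mass and membrane-permeability phenotypes.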
# [3] = 12 h, 1 µM, compound concentration 1 uM, replicate 1
# [4] = 12 h, 1 µM, compound concentration 1 uM, replicate 2
# [5] = 12 h, 10 µM, compound concentration 10 uM, replicate 1
# [6] = 12 h, 10 µM, compound concentration 10 uM, replicate 2
# [7] = 24 h, 1 µM, compound concentration 1 uM, replicate 1
# [8] = 24 h, 1 µM, compound concentration 1 uM, replicate 2
# [9] = 24 h, 10 µM, compound concentration 10 uM, replicate 1
# [10] = 24 h, 10 µM, compound concentration 10 uM, replicate 2
smiles,measurement,setting,value
COc1cc(N2CCC(N(C)C)CC2)ccc1Nc1ncc(Cl)c(Nc2ccccc2P(C)(C)=O)n1,Growth Rate,"[1]; 6 h, replicate number 1, timepoint 6 hours",0
same,Growth Rate,"[1]; 12 h, replicate number 1, timepoint 12 hours",0
same,Growth Rate,"[1]; 18 h, replicate number 1, timepoint 18 hours",0
same,Growth Rate,"[1]; 24 h, replicate number 1, timepoint 24 hours",0
CC(=O)O[C@H]1C(=O)[C@@]2(C)[C@H]([C@H](OC(=O)c3ccccc3)[C@]3(O)C[C@H](OC(=O)[C@H](O)[C@@H](NC(=O)c4ccccc4)c4ccccc4)C(C)=C1C3(C)C)[C@]1(OC(C)=O)CO[C@@H]1C[C@@H]2O [PACLITAXEL],Population Fragmented Nuclei (%),[2]; [3],6% and 4%
same,Population Healthy Nuclei (%),[2]; [3],86% and 92%
same,Population Hoechst High Intensity Objects (%),[2]; [3],3% and 2%
same,Population Membrane Permeable-Phenotype (%),[2]; [3],15% and 11%
same,Population Mitochondria Different-Phenotype (%),[2]; [3],21% and 22%
same,Population Mitotic Cells (%),[2]; [3],33% and 80%
same,Population Normal (%),[2]; [3],96% and 97%
same,Population Pyknosed Nuclei (%),[2]; [3],7% and 3%
same,Population Tubulin-Different-Phenotype (%),[2]; [3],32% and 25%
same,Population Apoptotic (%),[2]; [4],6% and 8%
same,Population Fragmented Nuclei (%),[2]; [4],7%
same,Population Healthy Nuclei (%),[2]; [4],81% and 84%
same,Population Hoechst High Intensity Objects (%),[2]; [4],10% and 11%
same,Population Membrane Permeable-Phenotype (%),[2]; [4],14% and 7%
same,Population Mitochondria Different-Phenotype (%),[2]; [4],24% and 30%
same,Population Mitotic Cells (%),[2]; [4],93% and 91%
same,Population Normal (%),[2]; [4],90% and 88%
same,Population Pyknosed Nuclei (%),[2]; [4],10% and 8%
same,Population Tubulin-Different-Phenotype (%),[2]; [4],33%
same,Population Apoptotic (%),[2]; [5],30% and 77% and 26%
same,Population Fragmented Nuclei (%),[2]; [5],3% and 5% and 4% and 2%
same,Population Healthy Nuclei (%),[2]; [5],91% and 89%
same,Population Hoechst High Intensity Objects (%),[2]; [5],3% [middle of 4 runs]
same,Population Membrane Permeable-Phenotype (%),[2]; [5],11% and 7%
same,Population Mitochondria Different-Phenotype (%),[2]; [5],19% and 25%
same,Population Normal (%),[2]; [5],96% and 95% and 99% and 98%
same,Population Pyknosed Nuclei (%),[2]; [5],5%
same,Population Tubulin-Different-Phenotype (%),[2]; [5],41% and 30% and 39%
same,Population Fragmented Nuclei (%),[2]; [6],10% and 6%
same,Population Healthy Nuclei (%),[2]; [6],81% and 88% and 83% and 87%
same,Population Hoechst High Intensity Objects (%),[2]; [6],12% and 9% and 11%
same,Population Membrane Permeable-Phenotype (%),[2]; [6],12% and 9% and 8% and 6%
same,Population Mitochondria Different-Phenotype (%),[2]; [6],28% and 20% and 33%
same,Population Mitotic Cells (%),[2]; [6],77% [middle of 4 runs]
same,Population Normal (%),[2]; [6],87% and 90% and 88%
same,Population Pyknosed Nuclei (%),[2]; [6],8% and 6% and 2%
same,Population Tubulin-Different-Phenotype (%),[2]; [6],28% and 26% and 31%
same,Population Fragmented Nuclei (%),[2]; [7],4%
same,Population Healthy Nuclei (%),[2]; [7],93% and 90%
same,Population Hoechst High Intensity Objects (%),[2]; [7],1% and 3%
same,Population Membrane Permeable-Phenotype (%),[2]; [7],10% and 3%
same,Population Mitochondria Different-Phenotype (%),[2]; [7],19% and 15%
same,Population Mitotic Cells (%),[2]; [7],40% and 83%
same,Population Normal (%),[2]; [7],98% and 96%
same,Population Pyknosed Nuclei (%),[2]; [7],2% and 5%
same,Population Tubulin-Different-Phenotype (%),[2]; [7],35%
same,Population Apoptotic (%),[2]; [8],38% and 33%
same,Population Fragmented Nuclei (%),[2]; [8],5%
same,Population Healthy Nuclei (%),[2]; [8],87% and 91%
same,Population Hoechst High Intensity Objects (%),[2]; [8],6% and 7%
same,Population Membrane Permeable-Phenotype (%),[2]; [8],12% and 9%
same,Population Mitochondria Different-Phenotype (%),[2]; [8],23% and 26%
same,Population Mitotic Cells (%),[2]; [8],61% and 66%
same,Population Normal (%),[2]; [8],93% and 92%
same,Population Pyknosed Nuclei (%),[2]; [8],6% and 4%
same,Population Tubulin-Different-Phenotype (%),[2]; [8],37% and 33%
same,Population Apoptotic (%),[2]; [9],37% and 21%
same,Population Fragmented Nuclei (%),[2]; [9],3% and 2%
same,Population Healthy Nuclei (%),[2]; [9],94% and 91% and 93%
same,Population Hoechst High Intensity Objects (%),[2]; [9],2% and 1%
same,Population Membrane Permeable-Phenotype (%),[2]; [9],6% and 4%
same,Population Mitochondria Different-Phenotype (%),[2]; [9],26% and 17% and 29%
same,Population Mitotic Cells (%),[2]; [9],62% and 78%
same,Population Normal (%),[2]; [9],97% and 98%
same,Population Pyknosed Nuclei (%),[2]; [9],2% and 4% and 5%
same,Population Tubulin-Different-Phenotype (%),[2]; [9],50% and 38% and 34% and 37%
same,Population Apoptotic (%),[2]; [10],50% [middle of 4 runs]
same,Population Fragmented Nuclei (%),[2]; [10],10% and 5% and 7%
same,Population Healthy Nuclei (%),[2]; [10],81% and 86% and 85%
same,Population Hoechst High Intensity Objects (%),[2]; [10],5% and 3% and 4% and 9%
same,Population Mitochondria Different-Phenotype (%),[2]; [10],32% [middle of 4 runs]
same,Population Mitotic Cells (%),[2]; [10],45% and 66% and 50% and 64%
same,Population Normal (%),[2]; [10],94% and 96% and 95% and 90%
same,Population Pyknosed Nuclei (%),[2]; [10],8% and 3% and 6%
same,Population Tubulin-Different-Phenotype (%),[2]; [10],31% and 26% and 27%
